From ChEMBL document CHEMBL1806434, “Acyclic nucleoside phosphonates with a branched 2-(2-phosphonoethoxy)ethyl chain: efficient synthesis and antiviral activity” (Bioorg Med Chem, 2011)
The source made the active and inactive calls. No cut-off for these calls is given here.

Legend:
Human alphaherpesvirus 3 [1] = assay: Antiviral activity against Varicella-zoster virus YS expressing thymidine kinase assessed as reduction of virus induced cytopathicity by cell based assay; format: functional, organism-based
Human alphaherpesvirus 3 [2] = assay: Antiviral activity against Varicella-zoster virus strain OKA expressing thymidine kinase assessed as reduction of virus induced cytopathicity by cell based assay; format: functional; conditions: for Activity: strain Oka vaccine; for EC50: Human alphaherpesvirus 3, strain Oka vaccine
Summary of the method: (§1)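 Confluent cell monolayers infected with 100 CCID50 virus, or 20 PFU for plaque assays, then incubated with serial compound dilutions. Host cells listed for the non-HIV panel are HEL fibroblasts, Vero, HeLa, CRFK or MDCK. Cytopathicity is scored, or plaques counted for VZV, once infected untreated controls reach full CPE.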

Human alphaherpesvirus 3 [3] = assay: Antiviral activity against thymidine kinase-deficient Varicella-zoster virus 07/1 assessed as reduction of virus induced cytopathicity by cell based assay; format: functional, organism-based; conditions: for EC50: Human alphaherpesvirus 3, 07/1; summary of the method: as §1
Human alphaherpesvirus 3 [4] = assay: Antiviral activity against thymidine kinase-deficient Varicella-zoster virus YS/R assessed as reduction of virus induced cytopathicity by cell based assay; format: functional, organism-based
Human alphaherpesvirus 1 [5] = assay: Antiviral activity against Herpes simplex virus 1 strain KOS assessed as reduction of virus induced cytopathicity by cell based assay; format: functional, organism-based; conditions: for EC50: Human alphaherpesvirus 1, KOS; summary of the method: as §1
Human alphaherpesvirus 2 = assay: Antiviral activity against Herpes simplex virus 2 strain G assessed as reduction of virus induced cytopathicity by cell based assay; format: functional, organism-based; conditions: for EC50: Human alphaherpesvirus 2, strain G; summary of the method: as §1
Human alphaherpesvirus 1 [6] = assay: Antiviral activity against thymidine kinase-deficient acyclovir-resistant Herpes simplex virus 1 strain KOS assessed as reduction of virus induced cytopathicity by cell based assay; format: functional, organism-based; conditions: for EC50: Human alphaherpesvirus 1, KOS; summary of the method: as §1
Human betaherpesvirus 5 [7] = assay: Antiviral activity against Human cytomegalovirus strain AD169 assessed as reduction of virus induced cytopathicity by cell based assay; format: functional, organism-based; summary of the method: as §1
Human betaherpesvirus 5 [8] = assay: Antiviral activity against Human cytomegalovirus Davis assessed as reduction of virus induced cytopathicity by cell based assay; format: functional, organism-based; conditions: for EC50: Human betaherpesvirus 5, Davis; summary of the method: as §1
Vaccinia virus = assay: Antiviral activity against Vaccinia virus Lederle assessed as reduction of virus induced cytopathicity by cell based assay; format: functional, organism-based; conditions: Orthopoxvirus vaccinia; summary of the method: as §1
[9] = test system: Vesicular stomatitis virus; assay: Antiviral activity against Vesicular stomatitis virus assessed as reduction of virus induced cytopathicity by cell based assay; format: functional, organism-based; summary of the method: as §1
Coxsackievirus B4 = assay: Antiviral activity against Coxsackievirus B4 assessed as reduction of virus induced cytopathicity by cell based assay; format: functional, organism-based
Summary of the method: (§2)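 Confluent cell monolayers in 96-well plates (HEL, Vero, HeLa, CRFK or MDCK; the cell type per virus is not specified) infected with 100 CCID50 virus or 20 PFU and incubated with serial compound dilutions. Cytopathicity scored once it was complete in untreated infected controls.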

[10] = test system: Respiratory syncytial virus; assay: Antiviral activity against Respiratory syncytial virus Long assessed as reduction of virus induced cytopathicity by cell based assay; format: functional, organism-based; summary of the method: as §2
Human respirovirus 3 = assay: Antiviral activity against Human parainfluenza virus 3 assessed as reduction of virus induced cytopathicity by cell based assay; format: functional, organism-based; summary of the method: as §2
[11] = test system: Mammalian orthoreovirus 1; assay: Antiviral activity against Reovirus-1 assessed as reduction of virus induced cytopathicity by cell based assay; format: functional, organism-based; summary of the method: as §2
Sindbis virus = assay: Antiviral activity against Sindbis virus assessed as reduction of virus induced cytopathicity by cell based assay; format: functional, organism-based; summary of the method: as §2
Punta Toro virus = assay: Antiviral activity against Punta Toro virus assessed as reduction of virus induced cytopathicity by cell based assay; format: functional, organism-based; summary of the method: as §2
[12] = Cytotoxicity against human HEL cells assessed as alteration of cell morphology after 3 days by microscopic analysis; format: cell-based
Summary of the method: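 MCC taken as the lowest compound concentration producing microscopically detectable alteration of HEL fibroblast morphology.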

HEL = assay: Cytotoxicity against human HEL cells after 3 days by coulter counter; format: cell-based; conditions: 72 h
Summary of the method: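 HEL cells seeded at 5 × 10^3 cells/well and allowed to proliferate for 24 h, then exposed to a range of compound concentrations for 3 days at 37 °C. Cells counted with a Coulter counter.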

Row | SMILES | Activity (Human alphaherpesvirus 3 [1]) | Activity (Human alphaherpesvirus 3 [2]) | Activity (Human alphaherpesvirus 3 [3]) | Activity (Human alphaherpesvirus 3 [4]) | Activity (Human alphaherpesvirus 1 [5]) | Activity (Human alphaherpesvirus 2) | Activity (Human alphaherpesvirus 1 [6]) | Activity (Human betaherpesvirus 5 [7]) | Activity (Human betaherpesvirus 5 [8]) | Activity (Vaccinia virus) | Activity [9] | Activity (Coxsackievirus B4) | Activity [10] | Activity (Human respirovirus 3) | Activity [11] | Activity (Sindbis virus) | Activity (Punta Toro virus) | EC50 (Human alphaherpesvirus 1 [5]) | EC50 (Human alphaherpesvirus 1 [6]) | EC50 (Vaccinia virus) | also measured
1 | O=c1[nH]cnc2c1ncn2CCOC(COCc1ccccc1)CP(=O)(O)O (stereo unspecified) | inactive | inactive | inactive | inactive | inactive | inactive | inactive | inactive | inactive | inactive | inactive | inactive | inactive | inactive | inactive | inactive | inactive |  |  |  | 
2 | Nc1nc2c(ncn2COCCO)c(=O)[nH]1 [ACYCLOVIR] |  |  |  |  |  |  |  |  |  |  |  |  |  |  |  |  |  | 0.3 µM | 7.3 µM | > 250 µM | MCC at 72 h [12]: > 444 µM; CC50 (HEL): 1340 µM
3 | O=c1ccn(CCOC(CO)CP(=O)(O)O)c(=O)[nH]1 (stereo unspecified) | inactive | inactive | inactive | inactive | inactive | inactive | inactive | inactive | inactive | inactive | inactive | inactive | inactive | inactive | inactive | inactive | inactive |  |  |  | 
4 | Cc1cn(CCOC(CO)CP(=O)(O)O)c(=O)[nH]c1=O (stereo unspecified) | inactive | inactive | inactive | inactive | inactive | inactive | inactive | inactive | inactive | inactive | inactive | inactive | inactive | inactive | inactive | inactive | inactive |  |  |  | 
5 | CC(CP(=O)(O)O)OCCn1ccc(N)nc1=O (stereo unspecified) |  |  |  |  |  |  |  |  |  |  | inactive | inactive | inactive | inactive | inactive | inactive | inactive | > 361 µM | > 361 µM | > 361 µM | EC50 (Human alphaherpesvirus 3 [2]): 130 µM; EC50 (Human alphaherpesvirus 3 [3]): 168 µM; EC50 (Human alphaherpesvirus 2): > 361 µM; EC50 (Human betaherpesvirus 5 [8]): > 361 µM; MCC at 72 h [12]: > 361 µM; CC50 (HEL): 307 µM
6 | Nc1nc2c(ncn2CCOC(COCc2ccccc2)CP(=O)(O)O)c(=O)[nH]1 (stereo unspecified) |  |  |  |  |  |  |  |  |  |  | inactive | inactive | inactive | inactive | inactive | inactive | inactive | > 240 µM | > 240 µM | > 240 µM | EC50 (Human alphaherpesvirus 3 [2]): 109 µM; EC50 (Human alphaherpesvirus 3 [3]): 94 µM; EC50 (Human alphaherpesvirus 2): > 240 µM; EC50 (Human betaherpesvirus 5 [8]): > 240 µM; MCC at 72 h [12]: > 240 µM; CC50 (HEL): > 240 µM
7 | CC(CP(=O)(O)O)OCCn1cnc2c(N)nc(N)nc21 (stereo unspecified) | inactive | inactive | inactive | inactive | inactive | inactive | inactive | inactive | inactive | inactive | inactive | inactive | inactive | inactive | inactive | inactive | inactive |  |  |  | 
8 | O=c1[nH]cnc2c1ncn2CCOC(CO)CP(=O)(O)O (stereo unspecified) |  |  |  |  |  |  |  |  |  |  | inactive | inactive | inactive | inactive | inactive | inactive | inactive | 208 µM | > 315 µM | > 315 µM | EC50 (Human alphaherpesvirus 3 [2]): 88 µM; EC50 (Human alphaherpesvirus 3 [3]): 197 µM; EC50 (Human alphaherpesvirus 2): 315 µM; EC50 (Human betaherpesvirus 5 [8]): > 315 µM; MCC at 72 h [12]: > 315 µM; CC50 (HEL): > 315 µM
